Test results as given in ChEMBL document CHEMBL1255220, “Synthesis and antitumor effect in vitro and in vivo of substituted 1,3-dihydroindole-2-ones” (J Med Chem, 2010).
The source made the active and inactive calls. The rule behind the calls is not given here.

How the values were obtained:
PC-3 [1] = test: Cytotoxicity against human PC3 cells after 72 hrs by WST-1 assay; assay type: functional, cell-based
Summary of the method: (§1)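 Cells seeded at 3×10³/well; next day serially diluted compound added in triplicate; 72 h at 37 °C, 5% CO₂. Viable cells measured with WST-1 reagent (1 h), absorbance 450 nm minus 690 nm reference. IC50 is mean ± SD of at least two experiments run in triplicate. MCF-7 grown in DMEM, PC3 in RPMI, each with 10% serum.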

MCF7 [2] = test: Cytotoxicity against human MCF7 cells after 72 hrs by WST-1 assay; assay type: functional, cell-based; summary of the method: as §1
[3] = Half life in mouse at 5 mg/kg, iv; assay type: ADME, organism-based; design: dose 5 mg/kg, route intravenous; conditions: in vivo
Summary of the method: (§2)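 Compound given as single iv dose to mice or rats. Plasma samples prepared by protein precipitation with acetonitrile containing 1 μg/mL internal standard (3:1 v/v). Analysed by UPLC-MS/MS on a C18 reversed-phase column at 40 °C with an acetonitrile–0.05% formic acid gradient. Half-life and AUC (h ng/mL) derived from the plasma levels.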

[4] = AUC in mouse at 5 mg/kg, iv; assay type: ADME, organism-based; design: dose 5 mg/kg, route intravenous; conditions: plasma; summary of the method: as §2
[5] = Toxicity in iv dosed rat assessed as maximum tolerated dose; conditions: in vivo
MDA-MB-468 = test: Cytotoxicity against human MDA-MB-468 cells; assay type: functional, cell-based
[6] = Therapeutic index, ratio of MTD in rat to ED50 for antitumor activity against human PC3 cells xenografted in rat; assay type: cell-based, PC-3; conditions: in vivo, read-out: TI
Summary of the method: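 PC3 human prostate cancer cells (1e7, grown in RPMI + 10% FBS, suspended in PBS + Matrigel) were implanted sc in female nude rats (NIHRNU-M) or nude mice (NMRI/nude), with iv dosing 3×/week. Rat MTD came from a single iv dose. Effective rat doses were estimated from mouse xenografts using a mouse-to-rat conversion factor of 0.5. Index = rat toxic dose / rat effective dose.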

PC-3 [7] = test: Antitumor activity against human PC3 cells xenografted in sc dosed NMRI mouse assessed as tumor regression dose; assay type: functional
Summary of the method: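 1e7 PC3 cells (grown in RPMI + 10% FBS) in PBS/Matrigel 1:1 injected sc into female NMRI nude mice or female NIH-RNU nude rats. Compound dosed iv three times per week. Tumour regression dose recorded. Rat effective doses were estimated from mouse xenografts using a 0.5 mouse-to-rat conversion factor.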

MDA-MB-231 = test: Cytotoxicity against human MDA-MB-231 cells; assay type: functional, cell-based
PC-3 [8] = test: Antitumor activity against human PC3 cells xenografted in sc dosed rat assessed as tumor regression dose; assay type: functional
[9] = target: Eukaryotic translation initiation factor 2 subunit 1 (Homo sapiens) (UniProt P05198); test: Inhibition of eIF2alpha autophosphorylation in human A2780 cells; assay type: cell-based
Eukaryotic translation initiation factor 2 subunit 1 (Homo sapiens), sequence (P05198 whole entry): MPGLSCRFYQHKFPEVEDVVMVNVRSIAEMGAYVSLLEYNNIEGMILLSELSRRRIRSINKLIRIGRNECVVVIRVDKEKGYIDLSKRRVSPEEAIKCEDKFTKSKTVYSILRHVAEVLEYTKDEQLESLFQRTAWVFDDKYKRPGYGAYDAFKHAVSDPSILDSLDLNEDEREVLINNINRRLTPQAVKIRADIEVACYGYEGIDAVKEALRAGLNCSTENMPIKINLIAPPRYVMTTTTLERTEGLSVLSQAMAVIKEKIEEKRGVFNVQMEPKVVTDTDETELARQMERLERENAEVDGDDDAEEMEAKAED
Summary of the method: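 MCF-7 (DMEM) and A2780 (RPMI 1640) cells, together with sublines made resistant by culture in rising concentrations of the parent oxindole, were treated with compound for 4 and 24 h respectively. Lysates (20 μg protein) separated by SDS-PAGE and blotted onto nitrocellulose. Phospho-eIF2α read by western blot: milk block, primary antibody overnight at 4 °C, HRP secondary antibody.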

[10] = target: Eukaryotic translation initiation factor 2 subunit 1 (Homo sapiens) (UniProt P05198); test: Induction of eIF2alpha phosphorylation in human MCF7 cells
[11] = AUC in rat at 10 mg/kg, iv; assay type: ADME, organism-based; design: dose 10 mg/kg, route intravenous; conditions: plasma; summary of the method: as §2
[12] = Half life in rat at 10 mg/kg, iv; assay type: ADME, organism-based; design: dose 10 mg/kg, route intravenous; conditions: in vivo; summary of the method: as §2
[13] = AUC in rat at 2.5 mg/kg, iv; assay type: ADME, organism-based; design: dose 2.5 mg/kg, route intravenous; conditions: plasma; summary of the method: as §2
[14] = Half life in rat at 2.5 mg/kg, iv; assay type: ADME, organism-based; design: dose 2.5 mg/kg, route intravenous; conditions: in vivo; summary of the method: as §2
[15] = AUC in rat at 5 mg/kg, iv; assay type: ADME, organism-based; design: dose 5 mg/kg, route intravenous; conditions: plasma; summary of the method: as §2
[16] = Half life in rat at 5 mg/kg, iv; assay type: ADME, organism-based; design: dose 5 mg/kg, route intravenous; conditions: in vivo; summary of the method: as §2
MCF7 [17] = test: Cytotoxicity against human MCF7 cells after 72 hrs at 0.5 uM by WST-1 assay; assay type: functional; conditions: MCF7, 72 h

SMILES	IC50 (PC-3 [1]; Homo sapiens, PC-3, 72 h) [nM]	IC50 (MCF7 [2]; Homo sapiens, MCF7, 72 h) [nM]	other results
COc1ccc2c(c1C)NC(=O)[C@]2(c1ccc(O)cc1)C1CCCCCC1	2	0.48	–
COc1ccc2c(c1C)NC(=O)[C@@]2(c1ccc(O)cc1)C1CCCCCC1	> 1000	> 1000	–
O=C1Nc2c(ccc(F)c2F)C1(c1ccc(O)cc1)c1ccc(O)cc1	699	20	half-life [3]: 1.7 h; AUC [4]: 6770 ng·h/mL; MTD [5]: 1 mg/kg; IC50 (MDA-MB-468): 20 nM; selectivity ratio [6]: 0.4; Activity (PC-3 [7]): 5 mg/kg; IC50 (MDA-MB-231): > 3000 nM
O=C1Nc2c(C(F)(F)F)cccc2C1(c1ccc(O)cc1)C1CCCCCC1 (racemic)	91	9.7	Activity (PC-3 [8]): >20 mg/kg; MTD [5]: 40 mg/kg; selectivity ratio [6]: 4; Activity (PC-3 [7]): 20 mg/kg
O=C1Nc2c(C(F)(F)F)cccc2C1(c1ccc(O)cc1)n1ccnc1 (racemic)	> 1000	> 1000	inhibition [9]: inactive; induction [10]: inactive
Cc1cc(C)c2c(c1)C(c1ccc(O)cc1)(c1ccc(F)cc1)C(=O)N2 (racemic)	209	40	–
Cc1cc(C)c2c(c1)C(c1ccc(O)cc1)(C1CCCCCC1)C(=O)N2 (racemic)	> 1000	> 1000	–
Cc1cc(F)cc2c1NC(=O)C2(c1ccc(O)cc1)C1CCCCCC1 (racemic)	> 1000	> 1000	–
Cc1ccc2c(c1C)NC(=O)C2(c1ccc(O)cc1)C1CCCCCC1 (racemic)	> 1000	19	–
Cc1c(F)ccc2c1NC(=O)C2(c1ccc(O)cc1)C1CCCCCC1 (racemic)	30	20	–
Cc1c(Cl)ccc2c1NC(=O)C2(c1ccc(O)cc1)C1CCCCCC1 (racemic)	150	51	–
Cc1ccc2c(c1Cl)NC(=O)C2(c1ccc(O)cc1)C1CCCCCC1 (racemic)	17	2.8	–
COc1ccc2c(c1C)NC(=O)C2(c1ccc(O)cc1)c1ccc(F)cc1 (racemic)	9	6.3	Activity (PC-3 [8]): <10 mg/kg; MTD [5]: 15 mg/kg; AUC [11]: 3950 ng·h/mL; selectivity ratio [6]: 3; Activity (PC-3 [7]): 10 mg/kg; half-life [12]: 1.5 h
COc1ccc2c(c1C)NC(=O)C2(c1ccc(O)cc1)C1CCCC1 (racemic)	111	1	–
COc1ccc2c(c1C)NC(=O)C2(c1ccc(O)cc1)C1CCCCC1 (racemic)	28	14	–
O=C1Nc2c(ccc(F)c2F)C1(c1ccccc1)c1ccc(O)cc1 (racemic)	8.9	7.1	–
O=C1Nc2c(ccc(F)c2F)C1(c1ccc(O)cc1)c1ccc(F)cc1 (racemic)	8.6	2.6	Activity (PC-3 [8]): <2.5 mg/kg; AUC [13]: 2530 ng·h/mL; half-life [3]: 2.1 h; AUC [4]: 1910 ng·h/mL; MTD [5]: 2.5 mg/kg; half-life [14]: 0.8 h; selectivity ratio [6]: 2; Activity (PC-3 [7]): 2.5 mg/kg
COc1ccc2c(c1C)NC(=O)C2(c1ccc(O)cc1)C1CCCCCC1 (racemic)	12	4.7	inhibition [9]: inactive; Activity (PC-3 [8]): 10 mg/kg; MTD [5]: 70 mg/kg; AUC [11]: 5760 ng·h/mL; induction [10]: inactive; selectivity ratio [6]: 7; Activity (PC-3 [7]): 20 mg/kg; half-life [12]: 1.5 h
COc1ccc(C2(c3ccc(O)cc3)C(=O)Nc3c2ccc(F)c3F)cc1 (racemic)	–	–	IC50 (PC-3 [1]; pc-3): 2.2 nM; IC50 (MCF7 [2]; mcf7): 6.3 nM
Cc1ccc(C2(c3ccc(O)cc3)C(=O)Nc3c2ccc(F)c3F)cc1 (racemic)	0.8	1.7	–
O=C1Nc2c(ccc(F)c2F)C1(c1ccc(O)cc1)C1CCCCC1 (racemic)	–	–	AUC [15]: 1350 ng·h/mL; IC50 (PC-3 [1]; pc-3): 32 nM; Activity (PC-3 [8]): <10 mg/kg; half-life [3]: 1.6 h; AUC [4]: 3550 ng·h/mL; MTD [5]: 10 mg/kg; half-life [16]: 1.1 h; selectivity ratio [6]: 2; Activity (PC-3 [7]): 10 mg/kg; IC50 (MCF7 [2]; mcf7): 13 nM
CCOc1ccc(C2(c3ccc(O)cc3)C(=O)Nc3c2ccc(F)c3F)cc1 (racemic)	24	11	–

SMILES	IC50 (PC-3 [1]; Homo sapiens, PC-3, 72 h) [nM]	IC50 (MCF7 [2]; Homo sapiens, MCF7, 72 h) [nM]	other results
CCCOc1ccc(C2(c3ccc(O)cc3)C(=O)Nc3c2ccc(F)c3F)cc1 (racemic)	> 1000	356	–
CCCCCOc1ccc(C2(c3ccc(O)cc3)C(=O)Nc3c2ccc(F)c3F)cc1 (racemic)	> 1000	> 1000	–
COc1ccc(C2(c3cccc(O)c3)C(=O)Nc3c2ccc(F)c3F)cc1 (racemic)	145	196	–
O=C1Nc2c(ccc(F)c2F)C1(c1ccc(O)cc1)c1ccc(F)c(F)c1 (racemic)	19	7.8	–
O=C1Nc2c(ccc(F)c2F)C1(c1ccc(O)cc1)c1cccs1 (racemic)	0.3	82	AUC [13]: 2630 ng·h/mL; half-life [3]: 0.4 h; AUC [4]: 395 ng·h/mL; half-life [14]: 0.7 h
O=C1Nc2c(ccc(F)c2F)C1(c1ccncc1)c1ccc(O)cc1 (racemic)	110	37	–
O=C1Nc2c(ccc(F)c2F)C1(c1ccc(O)cc1)c1cccnc1 (racemic)	> 1000	63	–
CCCC1(c2ccc(O)cc2)C(=O)Nc2c1ccc(F)c2F (racemic)	> 1000	> 1000	–
CCCCCC1(c2ccc(O)cc2)C(=O)Nc2c1ccc(F)c2F (racemic)	1.1	96	–
O=C1Nc2c(ccc(F)c2F)C1(c1ccc(O)cc1)C1CCCC1 (racemic)	8.2	12	AUC [13]: 2400 ng·h/mL; half-life [3]: 3.7 h; AUC [4]: 1850 ng·h/mL; half-life [14]: 1.1 h
O=C1Nc2c(ccc(F)c2F)C1(c1ccc(O)cc1)C1CCCCCC1 (racemic)	12	1.2	AUC [15]: 2290 ng·h/mL; half-life [3]: 1.3 h; AUC [4]: 694 ng·h/mL; MTD [5]: > 40 mg/kg; half-life [16]: 2.1 h; selectivity ratio [6]: 8; Activity (PC-3 [7]): 10 mg/kg
O=C1Nc2c(ccc(F)c2F)C1(c1ccc(O)cc1)C1CCCCCCC1 (racemic)	> 1000	> 1000	–
O=C1Nc2c(ccc(F)c2F)C1(CC1CCCCC1)c1ccc(O)cc1 (racemic)	> 1000	102	–
O=C1Nc2c(ccc(F)c2F)C1(Cc1ccccc1)c1ccc(O)cc1 (racemic)	> 1000	> 1000	–
O=C1Nc2ccccc2C1(c1ccc(O)cc1)c1ccc(F)cc1 (racemic)	> 1000	28	–
O=C1Nc2ccccc2C1(c1ccc(O)cc1)C1CCCCCC1 (racemic)	> 1000	247	–
Cc1cccc2c1NC(=O)C2(c1ccc(O)cc1)C1CCCCCC1 (racemic)	> 1000	> 1000	–
COc1ccc(C2(c3ccc(O)cc3)C(=O)Nc3c2ccc(F)c3F)cc1 (stereo in doubt; form 1)	–	–	IC50 (PC-3 [1]; pc-3): 2 nM; IC50 (MCF7 [2]; mcf7): 2.1 nM
O=C1Nc2c(ccc(F)c2F)C1(c1ccc(O)cc1)C1CCCCC1 (stereo in doubt; form 1)	–	–	IC50 (PC-3 [1]; pc-3): 9.2 nM; IC50 (MCF7 [2]; mcf7): 18 nM
COc1ccc(C2(c3ccc(O)cc3)C(=O)Nc3c2ccc(F)c3F)cc1 (stereo in doubt; form 2)	–	–	IC50 (PC-3 [1]; pc-3): > 1000 nM; IC50 (MCF7 [2]; mcf7): > 1000 nM
O=C1Nc2c(ccc(F)c2F)C1(c1ccc(O)cc1)C1CCCCC1 (stereo in doubt; form 2)	–	–	IC50 (PC-3 [1]; pc-3): > 1000 nM; IC50 (MCF7 [2]; mcf7): > 1000 nM
O=C1Nc2ccccc2C1(c1ccc(O)cc1)c1ccc(O)cc1 [OXYPHENISATINE]	> 1000	–	inhibition at 0.5 µM (MCF7 [17]): 73%
